SMILES strings stand for the structures. “Also recorded” adds a separate entry of the source. Where a SMILES comes first, the peptide text is derived from it. The star is where a group is joined. Bz = O=C(c1ccccc1)*; NHPh = c1ccc(N*)cc1

The subject of one data set is HIV-1NL4-3. As to the kind of experiment: Anti-HIV-1 assay in TZM-GFP cells. Type of data set: cell-based. The note with it: for inhibition at 2 µM: Human immunodeficiency virus 1, read-out: Inhibition at 2 μmol/L; for inhibition at 20 µM: Human immunodeficiency virus 1, read-out: Inhibition at 20 μmol/L; for Inhibition at 2 μmol/L: 2 μmol/L compound. Put shortly:
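TZM-GFP cells seeded at 1 × 10^4 per well; after 24 h, medium replaced with test compound at 20 μmol/L, with actives retested at 2 μmol/L. HIV-1NL4-3 (HEK 293FT-transfection stock, MT2-propagated, PEG-concentrated) added at MOI 1 24 h later. After 48 h, GFP-positive cells counted by imaging; inhibition relative to DMSO controls. Duplicates, at least two independent experiments.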

A further data set is described as follows: Cytotoxicity assay. To be noted: human, TZM-GFP cells. The data set is classed as cell-based. The essentials:
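TZM-GFP cells were plated at 1 × 10^4 cells per well and exposed continuously to increasing concentrations of test compound for 72 h. Viable cells were counted by XTT. CC50 came from a log(inhibitor) vs normalized response, variable-slope fit for each independent assay, then averaged. Runs were in duplicate across at least two independent experiments; mean ± SD.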

Data set [1] in a line: Microsomal stability assay, human liver microsomes. Type of data set: in vitro ADME. To be noted: for half-life at 1 μmol/L: human, pH 7.4. (In general: Liver microsomes are vesicles of endoplasmic reticulum, rich in cytochrome P450 enzymes.)
The nature of data set [2]: Microsomal stability assay, mouse liver microsomes. Type of data set: in vitro ADME. To be noted: for half-life at 1 μmol/L: mouse, pH 7.4.

As usually defined, the CC50 is the concentration giving 50% cytotoxicity. In the case of `CN(C(=O)[C@H](Cc1ccccc1)NC(=O)CC1NC(=O)NC1=O)c1ccccc1` (stereo partly drawn) [Compound 2, (2S)-2-(2-(2,5-Dioxoimidazolidin-4-yl)acetamido)-N-methyl-N,3-diphenylpropanamide], in the data set with HIV-1NL4-3 (HIV-1 in TZM-GFP cells), the “antiviral activity against HIV-1 (in words)” value (from here on “antiviral activity”) is “completely inactive”. Also, the cytotoxic concentration (CC50) at 72 h in the data set “Cytotoxicity assay” is more than 50 µM.

Take `Cc1ccc(N(C)C(=O)[C@H](Cc2ccccc2)NC(=O)CC2NC(=O)NC2=O)cc1` (stereo partly drawn) [Compound 3, (2S)-2-(2-(2,5-Dioxoimidazolidin-4-yl)acetamido)-N-methyl-3-phenyl-N-(p-tolyl)propanamide]: in the data set on HIV-1NL4-3, the inhibition at 2 µM came to 2% and the inhibition at 20 µM was found to be 62%. The compound also showed a CC50 at 72 h in “Cytotoxicity assay” of more than 50 µM.

As to `CN(C(=O)[C@H](Cc1ccccc1)NC(=O)CC1NC(=O)NC1=O)c1ccc(Cl)cc1` (stereo partly drawn) [Compound 4, (2S)-N-(4-Chlorophenyl)-2-(2-(2,5-dioxoimidazolidin-4-yl)acetamido)-N-methyl-3-phenylpropanamide], the “Inhibition at 2 μmol/L” value with HIV-1NL4-3 (HIV-1 in TZM-GFP cells) is reported as “inhibited HIV-1 weakly”. Moreover, the “Inhibition at 20 μmol/L” value with HIV-1NL4-3 (20 μmol/L compound, HIV-1 in TZM-GFP cells) is “almost completely”. Further, in the data set on HIV-1NL4-3, the inhibition at 2 µM amounted to 17% and the inhibition at 20 µM is 96%. The compound further displayed a half-maximal cytotoxic concentration (CC50) at 72 h in “Cytotoxicity assay” of more than 50 µM.

In the data set “Cytotoxicity assay”, `CN(C(=O)[C@H](Cc1ccccc1)NC(=O)CC1NC(=O)NC1=O)c1cccc(Cl)c1` (stereo partly drawn) [Compound 5, (2S)-N-(3-Chlorophenyl)-2-(2-(2,5-dioxoimidazolidin-4-yl)acetamido)-N-methyl-3-phenylpropanamide] registered a CC50 at 72 h of more than 50 µM.

In turn, `CN(C(=O)[C@H](Cc1ccccc1)NC(=O)CC1NC(=O)NC1=O)c1ccc(F)cc1` (stereo partly drawn) [Compound 6, (2S)-2-(2-(2,5-Dioxoimidazolidin-4-yl)acetamido)-N-(4-fluorophenyl)-N-methyl-3-phenylpropanamide] came in with a CC50 at 72 h in the data set “Cytotoxicity assay” of more than 50 µM.

In turn, `CN(C(=O)[C@H](Cc1ccccc1)NC(=O)CC1NC(=O)NC1=O)c1cccc(F)c1` (stereo partly drawn) [Compound 7, (2S)-2-(2-(2,5-Dioxoimidazolidin-4-yl)acetamido)-N-(3-fluorophenyl)-N-methyl-3-phenylpropanamide] yielded a cytotoxic concentration (CC50) at 72 h in the data set “Cytotoxicity assay” of more than 50 µM.

For `Cc1cn(CC(=O)N[C@@H](Cc2ccccc2)C(=O)N(C)c2ccccc2)c(=O)[nH]c1=O` [Compound 8, (S)-N-Methyl-2-(2-(5-methyl-2,4-dioxo-3,4-dihydropyrimidin-1(2H)-yl)acetamido)-N,3-diphenylpropanamide], the “Inhibition at 2 μmol/L” value in the data set with HIV-1NL4-3 (HIV-1 in TZM-GFP cells) was “exhibited inhibition”. In addition, in the data set with HIV-1NL4-3, the inhibition at 2 µM was determined as 35% and the inhibition at 20 µM was determined as 95%. Also, the CC50 at 72 h in “Cytotoxicity assay” is more than 50 µM.

Regarding `Cc1ccc(N(C)C(=O)[C@H](Cc2ccccc2)NC(=O)Cn2cc(C)c(=O)[nH]c2=O)cc1` [Compound 9, (S)-N-Methyl-2-(2-(5-methyl-2,4-dioxo-3,4-dihydropyrimidin-1(2H)-yl)acetamido)-3-phenyl-N-(p-tolyl)propanamide], in the data set on HIV-1NL4-3, the inhibition at 2 µM turned out to be 7% and the inhibition at 20 µM turned out to be 85%. This compound also gave a CC50 at 72 h in the data set “Cytotoxicity assay” of more than 50 µM.

Regarding `Cc1cn(CC(=O)N[C@@H](Cc2ccccc2)C(=O)N(C)c2cccc(Cl)c2)c(=O)[nH]c1=O` [Compound 11, (S)-N-(3-Chlorophenyl)-N-methyl-2-(2-(5-methyl-2,4-dioxo-3,4-dihydropyrimidin-1(2H)-yl)acetamido)-3-phenylpropanamide], the “Inhibition at 2 μmol/L” value in the data set on HIV-1NL4-3 (HIV-1 in TZM-GFP cells) is recorded as “exhibited inhibition”. In the data set on HIV-1NL4-3, the inhibition at 2 µM is 37% and the inhibition at 20 µM was 95%. The half-maximal cytotoxic concentration (CC50) at 72 h in the data set “Cytotoxicity assay” was more than 50 µM.

Consider `Cc1cn(CC(=O)N[C@@H](Cc2ccccc2)C(=O)N(C)c2ccc(F)cc2)c(=O)[nH]c1=O` [Compound 12, (S)-N-(4-Fluorophenyl)-N-methyl-2-(2-(5-methyl-2,4-dioxo-3,4-dihydropyrimidin-1(2H)-yl)acetamido)-3-phenylpropanamide], for which, in the data set with HIV-1NL4-3, the inhibition at 2 µM was 6% and the inhibition at 20 µM was 94%. Further, the cytotoxic concentration (CC50) at 72 h in “Cytotoxicity assay” was more than 50 µM.

As to `Cc1cn(CC(=O)N[C@@H](Cc2ccccc2)C(=O)N(C)c2cccc(F)c2)c(=O)[nH]c1=O` [Compound 13, (S)-N-(3-Fluorophenyl)-N-methyl-2-(2-(5-methyl-2,4-dioxo-3,4-dihydropyrimidin-1(2H)-yl)acetamido)-3-phenylpropanamide], in the data set on HIV-1NL4-3, the inhibition at 2 µM came out at 0% and the inhibition at 20 µM was found to be 74%. For the same compound, the CC50 at 72 h in “Cytotoxicity assay” was more than 50 µM.

Take `Cc1cn(CC(=O)N[C@@H](Cc2ccccc2)C(=O)N(C)c2cccc(Br)c2)c(=O)[nH]c1=O` [Compound 14, (S)-N-(3-Bromophenyl)-N-methyl-2-(2-(5-methyl-2,4-dioxo-3,4-dihydropyrimidin-1(2H)-yl)acetamido)-3-phenylpropanamide]: in the data set on HIV-1NL4-3 (HIV-1 in TZM-GFP cells), the “Inhibition at 2 μmol/L” value is “exhibited inhibition”. In addition, in the data set with HIV-1NL4-3, the inhibition at 2 µM was 22% and the inhibition at 20 µM came out at 100%. The same compound came in with a half-maximal cytotoxic concentration (CC50) at 72 h in “Cytotoxicity assay” of more than 50 µM.

For the compound `Cc1cn(CC(=O)N[C@@H](Cc2ccccc2)C(=O)N(C)c2cccc(C(F)(F)F)c2)c(=O)[nH]c1=O` [Compound 15, (S)-N-Methyl-2-(2-(5-methyl-2,4-dioxo-3,4-dihydropyrimidin-1(2H)-yl)acetamido)-3-phenyl-N-(3-(trifluoromethyl)phenyl)propanamide], the “Inhibition at 2 μmol/L” value in the data set on HIV-1NL4-3 (HIV-1 in TZM-GFP cells) was “exhibited inhibition”. In the data set with HIV-1NL4-3, the inhibition at 2 µM stood at 28% and the inhibition at 20 µM was 95%. The compound also showed a CC50 at 72 h in “Cytotoxicity assay” of more than 50 µM.

In the case of `Cc1cn(CC(=O)N[C@@H](C(=O)N(C)c2ccccc2)c2ccccc2)c(=O)[nH]c1=O` [Compound 16, (R)-N-Methyl-2-(2-(5-methyl-2,4-dioxo-3,4-dihydropyrimidin-1(2H)-yl)acetamido)-N,2-diphenylacetamide], the “antiviral activity” value in the data set on HIV-1NL4-3 (HIV-1 in TZM-GFP cells) is reported as “did not inhibit HIV-1”. The compound also displayed a CC50 at 72 h in the data set “Cytotoxicity assay” of more than 50 µM.

As to `CN(C(=O)[C@H](Cc1ccccc1)NC(=O)c1c[nH]c(=O)[nH]c1=O)c1ccccc1` [Compound 17, (S)-N-(1-(Methyl(phenyl)amino)-1-oxo-3-phenylpropan-2-yl)-2,4-dioxo-1,2,3,4-tetrahydropyrimidine-5-carboxamide], the “antiviral activity” value in the data set with HIV-1NL4-3 (HIV-1 in TZM-GFP cells) is “lack of antiviral activity; also recorded: completely inactive”. For the same compound, in the data set “Cytotoxicity assay”, the CC50 at 72 h is more than 50 µM.

Usually half-life stands for how long it takes for the measured level to halve. High values mean slow decline, low ones rapid decline. In the data set “Cytotoxicity assay”, `Cc1ccc(N(C)C(=O)[C@H](Cc2ccccc2)NC(=O)CNC(=O)c2ccccc2)cc1` [Compound 19, (S)-N-(2-((1-(Methyl(p-tolyl)amino)-1-oxo-3-phenylpropan-2-yl)amino)-2-oxoethyl)benzamide] registered a half-maximal cytotoxic concentration (CC50) at 72 h of more than 50 µM. In addition, the half-life at 1 μmol/L stood at 22 min in data set [1] and 5 min in data set [2].

For the compound `CN(C(=O)[C@H](Cc1ccccc1)NC(=O)CNC(=O)c1ccccc1)c1ccc(Cl)cc1` [Compound 20, (S)-N-(2-((1-((4-Chlorophenyl)(methyl)amino)-1-oxo-3-phenylpropan-2-yl)amino)-2-oxoethyl)benzamide], the half-maximal cytotoxic concentration (CC50) at 72 h in the data set “Cytotoxicity assay” was more than 50 µM. Moreover, the half-life at 1 μmol/L in data set [1] turned out to be 36 min; in data set [2], 13 min. For the same compound, the “fold increase of half-life over PF74 in HLMs” value in data set [1] (relative to PF74) is 51 fold. The “fold increase of half-life over PF74 in MLMs” value in data set [2] (relative to PF74) was 22 fold.

With `CN(C(=O)[C@H](Cc1ccccc1)NC(=O)CNC(=O)c1ccccc1)c1cccc(Cl)c1` [Compound 21, (S)-N-(2-((1-((3-Chlorophenyl)(methyl)amino)-1-oxo-3-phenylpropan-2-yl)amino)-2-oxoethyl)benzamide], in the data set on HIV-1NL4-3, the inhibition at 2 µM stood at 40% and the inhibition at 20 µM is 95%. For the same compound, the half-maximal cytotoxic concentration (CC50) at 72 h in “Cytotoxicity assay” is more than 50 µM.

For the compound `CN(C(=O)[C@H](Cc1ccccc1)NC(=O)CNC(=O)c1ccccc1)c1ccc(F)cc1` [Compound 22, (S)-N-(2-((1-((4-Fluorophenyl)(methyl)amino)-1-oxo-3-phenylpropan-2-yl)amino)-2-oxoethyl)benzamide], in the data set with HIV-1NL4-3, the inhibition at 2 µM was found to be 12% and the inhibition at 20 µM turned out to be 97%. This compound displayed a CC50 at 72 h in the data set “Cytotoxicity assay” of more than 50 µM.

On to `CN(C(=O)[C@H](Cc1ccccc1)NC(=O)CNC(=O)c1ccccc1)c1cccc(Br)c1` [Compound 24, (S)-N-(2-((1-((3-Bromophenyl)(methyl)amino)-1-oxo-3-phenylpropan-2-yl)amino)-2-oxoethyl)benzamide], for which, in the data set with HIV-1NL4-3, the inhibition at 2 µM came to 38% and the inhibition at 20 µM is 97%. Further, the CC50 at 72 h in the data set “Cytotoxicity assay” was more than 50 µM.

With `CN(C(=O)[C@H](Cc1ccccc1)NC(=O)CNC(=O)c1ccccc1)c1cccc(C(F)(F)F)c1` [Compound 25, (S)-N-(2-((1-(Methyl(3-(trifluoromethyl)phenyl)amino)-1-oxo-3-phenylpropan-2-yl)amino)-2-oxoethyl)benzamide], in the data set on HIV-1NL4-3, the inhibition at 2 µM was found to be 19% and the inhibition at 20 µM amounted to 89%. Moreover, the cytotoxic concentration (CC50) at 72 h in the data set “Cytotoxicity assay” was more than 50 µM.

Consider `CCN(C(=O)[C@H](Cc1ccccc1)NC(=O)CNC(=O)c1ccccc1)c1ccccc1` [Compound 26, (S)-N-(2-((1-(Ethyl(phenyl)amino)-1-oxo-3-phenylpropan-2-yl)amino)-2-oxoethyl)benzamide], for which the CC50 at 72 h in “Cytotoxicity assay” is more than 50 µM. Moreover, the half-life at 1 μmol/L in data set [1] came out at 14 min; in data set [2] it was 2.4 min.

`O=C(CNC(=O)c1ccccc1)N[C@@H](Cc1ccccc1)C(=O)N1CCC[C@H]1C(=O)Nc1ccccc1` [Compound 27, (S)-1-(Benzoylglycyl-L-phenylalanyl)-N-phenylpyrrolidine-2-carboxamide] (Bz-Gly-Phe-Pro-NHPh) registered a CC50 at 72 h in “Cytotoxicity assay” of more than 50 µM.

The values above are taken from article PMC7982424 (Acta Pharmaceutica Sinica. B, 2020).
